Source: PubChem BioAssay (The Scripps Research Institute Molecular Screening Center)
An excerpt weighted towards active compounds, which were near 2.3% of everything screened.
PRMT1 inh: inhibitors of human PRMT1. Q99873. recombinant PRMT1, activity-based probe fluorescence polarization. inhibition, % at 2.79 µM. 370,000 compounds, 1.3% hits. AID 652257;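 active means inhibition above about 21% made by adding two undisclosed values, limit read from the data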
Fam108B inh: blocks mouse Fam108B hydrolase in RBBP9 counter-screen; recombinant Fam108B, FP-Rh probe fluorescence polarization; inhibition, % at 9.51 µM; 300,000 compounds, 0.33% hits;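 active means inhibition above the screen mean inhibition plus 3 SD, computed separately per campaign, cut at about 18% in these data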;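 further: inhibitors lower polarization as less probe binds the enzyme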
RBBP9 inhibitor: blocks human serine hydrolase RBBP9. O75884. recombinant RBBP9, FP-Rh probe fluorescence polarization. inhibition, % at 7.94 µM. 220,000 compounds, 0.2% hits. AID 1515;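 active means inhibition above the campaign mean of all tested compounds plus 3 SD, cut at about 14% in these data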;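 further: plate controls were DMSO wells with RBBP9 for no effect and wells lacking RBBP9 protein for full effect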
Target sequence (O75884 whole entry, looked up): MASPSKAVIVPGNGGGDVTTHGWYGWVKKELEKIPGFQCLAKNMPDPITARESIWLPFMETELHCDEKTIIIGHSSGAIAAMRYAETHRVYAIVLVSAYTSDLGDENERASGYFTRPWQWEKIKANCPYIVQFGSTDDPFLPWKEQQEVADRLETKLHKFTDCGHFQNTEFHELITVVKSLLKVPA
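Controls: DMSO-treated enzyme wells and wells lacking RBBP9 | Material: RBBP9 protein | Technique: Fluorescence polarization | Replication: Single well per compound, no replicates | Buffer or medium: Tris-NaCl-Pluronic buffer, pH 8.0 | Timing: 30 min compound preincubation, 45 min probe labeling, 25 °C | Read-out basis: Percent inhibition from mP, scaled between DMSO and no-protein wells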
PAD4 inh: blocks human protein arginine deiminase 4; recombinant PAD4, RCA probe fluorescence polarization; inhibition, % at 6.36 µM; 330,000 compounds, 0.41% hits; AID 485272;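 active means percent inhibition above a cutoff equal to the mean of all tested compounds plus 3 SD, cut at about 15% in these data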;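 further: 0% = PAD4 with RCA probe and DMSO and 100% = probe without PAD4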
PME-1 primary: blocks human protein phosphatase methylesterase 1. inhibition, % at 5.9 µM. recombinant PME-1, FP-Rh probe fluorescence polarization. Q9Y570. 320,000 compounds, 0.53% hits;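 active means inhibition above the campaign mean of all compounds plus 3 SD, cut at about 26% in these data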;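 further: competitive labeling of PME-1 active site by serine hydrolase directed probe; 0% = PME-1 with DMSO and 100% = wells lacking PME-1 enzyme; inhibitors block probe labeling so polarization falls and inhibition rises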
GSTO1 counter: counter-screen for RBBP9 inhibitors: inhibitors of human GSTO1; P78417; recombinant GSTO1, activity-based probe fluorescence polarization; inhibition, % at 5.96 µM; 300,000 compounds, 1.1% hits;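 active means inhibition above the campaign mean inhibition plus 3 SD, cut at about 35% in these data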;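 further: 0% = GSTO1-1 with DMSO and 100% = wells lacking GSTO1-1 enzyme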
Target sequence (P78417 whole entry, looked up): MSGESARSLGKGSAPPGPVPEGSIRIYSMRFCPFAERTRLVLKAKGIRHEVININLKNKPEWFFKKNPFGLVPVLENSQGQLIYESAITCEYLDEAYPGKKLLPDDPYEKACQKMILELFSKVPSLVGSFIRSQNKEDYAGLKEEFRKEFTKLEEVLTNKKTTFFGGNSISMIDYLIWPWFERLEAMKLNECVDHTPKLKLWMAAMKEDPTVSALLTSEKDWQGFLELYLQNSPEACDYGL
Fam108b confirm: confirmation of mouse Fam108b serine hydrolase inhibitors; shares compounds with Fam108B inh; recombinant Fam108b, FP-Rh probe fluorescence polarization; inhibition, % at 9.51 µM; 930 compounds, 44% hits;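 active means inhibition above a limit from the primary screen, the mean over all compounds plus 3 SD, cut at about 19% in these data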;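 further: 0% = median of active Fam108b wells and 100% = catalytically dead S170A mutant; inhibitors free the probe so polarization falls as inhibition rises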
Fam108b inh: inhibits mouse Fam108b in gel-based ABPP; recombinant Fam108b, fluorophosphonate probe; inhibition, % at 20 µM; shares compounds with Fam108B inh; 260 compounds, 44% hits; in the data active means inhibition above about 40%
An asterisk follows results filed as active; / = no result shown.

SMILES	PRMT1 inh	Fam108B inh	RBBP9 inhibitor	PAD4 inh	PME-1 primary	GSTO1 counter	Fam108b confirm	others
O=S(=O)([N-]c1nc2ccccc2nc1-[n+]1ccccc1)c1ccc(Cl)cc1	-2.0	5.6	-9.4	-2.5	1.0	-36.3	/
CCCn1c(=N)n(CC(=O)c2ccc([N+](=O)[O-])cc2)c2ccccc21	-0.2	24.2*	-0.2	-1.4	14.3	11.5	2.4
COc1ccccc1C(=O)Nc1ccnn1C1CCN(Cc2cnn(C)c2C)CC1	1.7	2.0	/	0.5	-2.5	0.6	/
Cc1ccc(NS(=O)(=O)c2cc([N+](=O)[O-])ccc2NNC(=S)Nc2cccc(Cl)c2)c(C)c1	/	30.3*	-13.3	-0.6	24.8	-60.5	17.9
O=C(Nc1ccc(Oc2ccc(NC(=O)Nc3ccccc3Cl)cc2)cc1)Nc1ccccc1Cl	-4.4	58.0*	-2.7	-4.5	-6.9	-0.1	58.7*	Fam108b inh=0.0
Cc1ccc(NS(=O)(=O)c2ccc(OCC(=O)NCc3ccccn3)cc2)cc1	0.5	-0.2	/	-3.6	1.1	4.7	/
Cc1ccc(/C=C2\C(=O)ON=C2c2ccccc2)o1	3.3	0.8	-9.7	-6.8	-4.5	1.1	/
Cc1csc(NC(=O)c2sc3nc(-c4cccs4)ccc3c2N)n1	/	31.1*	-9.6	-2.1	45.1*	-23.9	6.7
C[C@H]1CN([C@@H](C)CO)C(=O)Cc2cc(NC(=O)C3CC3)ccc2O[C@H]1CN(C)Cc1ccc(C(=O)O)cc1	-0.9	/	/	0.9	/	/	/
N#C/C(=N\Nc1ccc(S(=O)(=O)N2CCc3ccccc32)cc1)C(N)=S	1.2	21.5*	-1.1	-9.5	11.7	-16.0	27.0*
CCN(CC)c1ccc(/C=N/NC(=O)c2ccc3nc[nH]c3c2)c(O)c1	/	22.4*	6.9	-0.5	-3.1	-23.9	7.5
CCc1ccc(N/C(=N/c2nc(C)cc(C)n2)NC(C)=O)cc1	-0.6	-2.6	/	1.9	-0.8	-0.3	/
C[C@H](CO)N1C[C@H](C)[C@@H](CN(C)C(=O)Nc2ccc(C(F)(F)F)cc2)Oc2ccc(NS(=O)(=O)c3ccccc3)cc2C1=O	2.8	/	/	0.5	/	/	/
CCCOC(=O)C1=C(C)NC2=C(C(=O)CC(C)(C)C2)C1c1ccc(N(C)C)cc1 (centres undefined)	-2.3	-1.6	1.0	-0.5	2.1	9.7	/
CC(=O)c1cccc(NS(=O)(=O)c2ccc(N/C=C\C(=O)c3ccc(F)cc3)cc2)c1	-1.3	22.0*	-1.4	3.2	-15.0	-39.2	-6.4
O=C(O)COc1ccccc1/C=N/Nc1ccc(S(=O)(=O)Nc2ccc(Cl)cc2)cc1[N+](=O)[O-]	5.3	18.5*	1.9	-0.3	50.1*	-22.5	24.2*
Cc1nc2scc(-c3ccccc3)c2c(=O)o1	0.6	33.8*	-9.7	-2.4	-1.8	-2.8	61.2*	Fam108b inh=85.0*
O=C(Nc1ccc(Cl)c(Cl)c1)Nc1ccccc1O	-0.6	19.7*	-3.8	-17.4	17.6	-25.8	-7.0
O=C1C2=C(Nc3ccccc3SC2c2ccco2)c2ccccc21 (centres undefined)	12.7	31.4*	-0.7	2.4	28.5*	-21.6	9.5
c1ccc(-c2cc3nc(NCc4cccs4)nc(NCc4ccc5occc5c4)c3s2)cc1	-0.4	/	/	/	/	/	/
O=C(COC(=O)c1ccccc1C(=O)OCC(=O)NCCc1c[nH]c2ccccc12)NCCc1c[nH]c2ccccc12	-1.0	18.8*	/	4.2	8.7	-1.8	11.4
CC(OC(=O)c1cccc(Cl)c1)C(=O)NC1CCCCC1C (centres undefined)	12.8	-1.5	/	2.9	0.8	0.7	/
Fc1ccc(NC(=S)N2CCN(c3cccc(C(F)(F)F)c3)CC2)cc1	5.2	2.0	-1.3	-1.8	9.7	6.3	/
Cc1cccc(-c2nc(Nc3ccc(N4CCOCC4)cc3)c3ccccc3n2)c1	-1.5	20.1*	-2.1	4.7	19.3	-9.9	1.5
COc1cc2c(cc1NC(=O)Nc1ccccc1)oc1ccccc12	-1.2	33.4*	-21.0	-2.6	30.7*	-34.6	42.9*	Fam108b inh=90.0*
CCCCCCCCCCCCCCCC[N+](C)(C)CC	-4.4	5.2	/	-3.6	-4.7	5.6	/
